Assay results reported in ChEMBL document CHEMBL1141510, “Synthesis and antioxidant activities of 3,5-dialkoxy-4-hydroxycinnamamides” (Bioorg Med Chem Lett, 2008).

Tests used:
[1] = Antioxidant activity assessed as ABTS radical scavenging activity at 150 uM; type: functional
[2] = tested on: Radical scavenging activity; test: Antioxidant activity assessed as DPPH radical scavenging activity; type: functional
How it was run: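 Sample in ethanol added 1:9 to 0.15 mM DPPH radical in ethanol. Test compound solutions ranged 3–1000 µg/ml. Ethanol alone served as control. Reaction ran 10 min at 25 °C, then absorbance was read at 517 nm. Scavenging expressed as percent loss relative to control absorbance. EC50 taken as the concentration giving 50% loss of DPPH radical.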

[3] = tested on: Brain; test: Inhibition of lipid peroxidation in Sprague-Dawley rat brain after 30 mins by TBARS assay; type: functional, tissue-based; details: 0.5 h
How it was run: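 Brain from male Sprague–Dawley rats (about 10 weeks old) homogenized in ice-cold 10 mM Tris–HCl, pH 7.4, and spun 10 min at 1000g; the supernatant was used. TBARS read at 532 nm against a 1,1,3,3-tetraethoxypropane external standard.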

[4] = tested on: Radical scavenging activity; test: Antioxidant activity assessed as DPPH radical scavenging activity at 300 uM; type: functional
[5] = Antioxidant activity assessed as ABTS radical scavenging activity; type: functional

SMILES	IC50 [2] [µM]	IC50 [3] [µM]	IC50 [5] [µM]	Activity [1] [%]	Activity [4] [%]
CCCCCCOc1cc(/C=C/C(=O)NCc2cc(C(C)(C)C)c(O)c(C(C)(C)C)c2)cc(OCCCCCC)c1O	–	3.52	23.2	–	75
CCC(CC)Oc1cc(/C=C/C(=O)NCCCc2ccc(C)c(C)c2)cc(OC(CC)CC)c1O	84.4	1.73	–	49	–
CCCC(C)Oc1cc(/C=C/C(=O)NCCCc2ccc(C)c(C)c2)cc(OC(C)CCC)c1O (centres undefined)	68.4	1.33	26.3	–	–
CCCOc1cc(/C=C/C(=O)NCc2cc(C(C)(C)C)c(O)c(C(C)(C)C)c2)cc(OCCC)c1O	73	0.27	–	24	–
COc1cc(CNC(=O)CCCc2ccc(C)c(C)c2)ccc1O	–	57.2	–	–	–
CCCOc1cc(/C=C/C(=O)NCCc2cc(C(C)(C)C)c(O)c(C(C)(C)C)c2)cc(OCCC)c1O	114	0.26	–	37	–
COc1cc(CC(=O)NCCCc2ccc(C)c(C)c2)ccc1O	–	25.9	–	–	–
CCCCOc1cc(/C=C/C(=O)NCCc2cc(C(C)(C)C)c(O)c(C(C)(C)C)c2)cc(OCCCC)c1O	–	0.41	–	–	–
COc1cc(/C=C/C(=O)O)cc(OC)c1O [SINAPINATE]	–	4.77	–	–	–
COc1cc(/C=C/C(=O)NCCc2cc(C(C)(C)C)c(O)c(C(C)(C)C)c2)cc(OC)c1O	69	0.69	15.6	–	–

Continued by falling IC50 [3], values first:

IC50 [2] [µM]	IC50 [3] [µM]	IC50 [5] [µM]	SMILES	Activity [1] [%]	Activity [4] [%]
–	4.84	–	CCCC(C)Oc1cc(/C=C/C(=O)O)cc(OC(C)CCC)c1O (centres undefined)	–	–
–	3.68	–	CCCCOc1cc(/C=C/C(=O)O)cc(OCCCC)c1O	–	–
75.6	2.74	27.4	CCCCCCOc1cc(/C=C/C(=O)NCCc2cc(C(C)(C)C)c(O)c(C(C)(C)C)c2)cc(OCCCCCC)c1O	–	–
–	2.24	–	CCCCCCOc1cc(/C=C/C(=O)O)cc(OCCCCCC)c1O	–	–
–	2.21	–	CCC(CC)Oc1cc(/C=C/C(=O)O)cc(OC(CC)CC)c1O	–	–
80.3	1.46	11.3	COc1cc(/C=C/C(=O)NCc2cc(C(C)(C)C)c(O)c(C(C)(C)C)c2)cc(OC)c1O	–	–
67.7	0.82	–	CCC(CC)Oc1cc(/C=C/C(=O)NCc2cc(C(C)(C)C)c(O)c(C(C)(C)C)c2)cc(OC(CC)CC)c1O	44	–
66.6	0.57	–	CCCC(C)Oc1cc(/C=C/C(=O)NCc2cc(C(C)(C)C)c(O)c(C(C)(C)C)c2)cc(OC(C)CCC)c1O (centres undefined)	47	–
–	0.44	–	CCC(CC)Oc1cc(/C=C/C(=O)NCCc2cc(C(C)(C)C)c(O)c(C(C)(C)C)c2)cc(OC(CC)CC)c1O	–	55
177	0.42	–	CCCCOc1cc(/C=C/C(=O)NCc2cc(C(C)(C)C)c(O)c(C(C)(C)C)c2)cc(OCCCC)c1O	57	–
85.1	0.36	–	CCCC(C)Oc1cc(/C=C/C(=O)NCCc2cc(C(C)(C)C)c(O)c(C(C)(C)C)c2)cc(OC(C)CCC)c1O (centres undefined)	64	–
77.7	0.29	28.5	CCCCCCOc1cc(/C=C/C(=O)NCCCc2ccc(C)c(C)c2)cc(OCCCCCC)c1O	–	–
